The text below walks through data of article PMC3582828 (European journal of medicinal chemistry, 2012).

One series concerns the target PDE9 (Homo sapiens, UniProt O76083). Kind of series: PDE enzyme assay. It is filed as biochemical. The conditions noted are these: selectivity ratio IC50 PDE9 / IC50 PDE5.
The next series has as its target PDE10 (Homo sapiens, UniProt Q9Y233). Briefly: PDE enzyme assay. It is filed as biochemical. The following applies: selectivity ratio IC50 PDE10 / IC50 PDE5.
A further series deals with PDE4. Briefly: PDE enzyme assay. The following applies: for pIC50: read-out: PDE4 IC50, Data obtained by BPS Bioscience; for PDEX/PDE5 (PDE4): selectivity ratio IC50 PDE4 / IC50 PDE5. It is filed as biochemical. In short, it runs like this:
(§1)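 Each PDE was incubated at room temperature for 60 min in PDE assay buffer with 100 nM FAM-cGMP or FAM-cAMP substrate, 0.125 ng enzyme and test compound. A 1:100 binding-agent solution was then added for 60 min at room temperature.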

In the next series the target is PDE5 (Homo sapiens, UniProt O76074). Briefly: PDE enzyme assay. It is filed as biochemical. The following applies: ratio IC50 PDE5 / IC50 PDE5.
The target in another series is PDE1. Briefly: PDE enzyme assay. It is filed as biochemical. The following applies: for pIC50: read-out: PDE1 IC50, Data obtained by BPS Bioscience; for PDEX/PDE5 (PDE1): selectivity ratio IC50 PDE1 / IC50 PDE5. In short, it runs like this: as §1
For another series, the target named is PDE7. Briefly: PDE enzyme assay. It is filed as biochemical. The conditions noted are these: for pIC50: read-out: PDE7 IC50, Data obtained by BPS Bioscience; for PDEX/PDE5 (PDE7): selectivity ratio IC50 PDE7 / IC50 PDE5. In short, it runs like this: as §1
Another series addresses PDE11 (Homo sapiens, UniProt Q9HCR9). Briefly: PDE enzyme assay. It is filed as biochemical. The following applies: selectivity ratio IC50 PDE11 / IC50 PDE5.
A further series relates to PDE8. Kind of series: PDE enzyme assay. It is filed as biochemical. The conditions noted are these: selectivity ratio IC50 PDE8 / IC50 PDE5.
Another series concerns the target PDE2 (Homo sapiens, UniProt O00408). Kind of series: PDE enzyme assay. It is filed as biochemical. The following applies: selectivity ratio IC50 PDE2 / IC50 PDE5.
For another series, the target named is PDE3. Kind of series: PDE enzyme assay. The conditions noted are these: for pIC50: read-out: PDE3 IC50, Data obtained by BPS Bioscience; for PDEX/PDE5 (PDE3): selectivity ratio IC50 PDE3 / IC50 PDE5. It is filed as biochemical. In short, it runs like this: as §1
A short description of series [1]: Pharmacokinetics in mouse brain tissue and plasma. It is filed as in vivo, male BALB/c mice. In short, it runs like this:
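Test compound was dosed at 50 mg/kg p.o. in 0.05% aqueous methylcellulose. Plasma (retro-orbital blood, heparin) and brain were taken at 0, 0.25, 0.5, 1, 2 and 4 h, with 3 mice per time point. Brain was rinsed in cold saline and homogenised in methanol. LC/MS/MS used an internal standard and 1/x2-weighted linear regression. Penetration was expressed as brain/plasma Cmax and AUC ratios.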

The test system of series [2] is LTP in slices from APP/PS1 mice. Kind of series: LTP in hippocampal slices from APP/PS1 mice. On the set-up: species or system APP/PS1 mouse. The following applies: 50 nM through bath solution for 10 min prior to θ-burst.
In the next series the test system is APP/PS1 mice. Briefly: 2-day radial arm water maze. It is filed as in vivo, APP/PS1 mouse. The conditions noted are these: 3 mg/kg, i.p., for 3 weeks; 3–4 month old APP/PS1 mice; vehicle ~3 errors.

pIC50: −log10 of the molar value.

Chain of PDE2 (O00408 whole entry): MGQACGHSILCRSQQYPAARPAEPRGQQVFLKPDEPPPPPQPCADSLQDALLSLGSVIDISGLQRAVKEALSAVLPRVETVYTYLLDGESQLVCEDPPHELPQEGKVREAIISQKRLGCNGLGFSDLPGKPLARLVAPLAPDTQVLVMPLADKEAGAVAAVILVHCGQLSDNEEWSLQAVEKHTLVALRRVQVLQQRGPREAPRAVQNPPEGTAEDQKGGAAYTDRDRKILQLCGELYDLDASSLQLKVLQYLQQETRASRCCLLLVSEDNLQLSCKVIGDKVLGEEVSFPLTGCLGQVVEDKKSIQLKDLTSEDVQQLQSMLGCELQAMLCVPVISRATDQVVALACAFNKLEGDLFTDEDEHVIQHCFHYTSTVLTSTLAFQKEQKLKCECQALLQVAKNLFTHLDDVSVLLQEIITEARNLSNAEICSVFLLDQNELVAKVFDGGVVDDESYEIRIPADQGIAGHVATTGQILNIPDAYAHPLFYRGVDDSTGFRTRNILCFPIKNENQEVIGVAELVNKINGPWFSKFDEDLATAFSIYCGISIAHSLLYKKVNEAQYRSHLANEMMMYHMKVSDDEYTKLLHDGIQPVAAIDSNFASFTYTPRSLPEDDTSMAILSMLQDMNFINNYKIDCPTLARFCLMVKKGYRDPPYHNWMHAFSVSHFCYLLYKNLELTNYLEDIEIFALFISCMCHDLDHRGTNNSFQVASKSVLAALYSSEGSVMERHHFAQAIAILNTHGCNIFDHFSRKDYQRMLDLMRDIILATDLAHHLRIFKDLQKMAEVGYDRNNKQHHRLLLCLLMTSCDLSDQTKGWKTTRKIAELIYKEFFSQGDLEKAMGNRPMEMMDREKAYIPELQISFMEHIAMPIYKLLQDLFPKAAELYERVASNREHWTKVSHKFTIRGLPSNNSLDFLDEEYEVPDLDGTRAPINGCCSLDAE
Chain of PDE10 (Q9Y233 whole entry): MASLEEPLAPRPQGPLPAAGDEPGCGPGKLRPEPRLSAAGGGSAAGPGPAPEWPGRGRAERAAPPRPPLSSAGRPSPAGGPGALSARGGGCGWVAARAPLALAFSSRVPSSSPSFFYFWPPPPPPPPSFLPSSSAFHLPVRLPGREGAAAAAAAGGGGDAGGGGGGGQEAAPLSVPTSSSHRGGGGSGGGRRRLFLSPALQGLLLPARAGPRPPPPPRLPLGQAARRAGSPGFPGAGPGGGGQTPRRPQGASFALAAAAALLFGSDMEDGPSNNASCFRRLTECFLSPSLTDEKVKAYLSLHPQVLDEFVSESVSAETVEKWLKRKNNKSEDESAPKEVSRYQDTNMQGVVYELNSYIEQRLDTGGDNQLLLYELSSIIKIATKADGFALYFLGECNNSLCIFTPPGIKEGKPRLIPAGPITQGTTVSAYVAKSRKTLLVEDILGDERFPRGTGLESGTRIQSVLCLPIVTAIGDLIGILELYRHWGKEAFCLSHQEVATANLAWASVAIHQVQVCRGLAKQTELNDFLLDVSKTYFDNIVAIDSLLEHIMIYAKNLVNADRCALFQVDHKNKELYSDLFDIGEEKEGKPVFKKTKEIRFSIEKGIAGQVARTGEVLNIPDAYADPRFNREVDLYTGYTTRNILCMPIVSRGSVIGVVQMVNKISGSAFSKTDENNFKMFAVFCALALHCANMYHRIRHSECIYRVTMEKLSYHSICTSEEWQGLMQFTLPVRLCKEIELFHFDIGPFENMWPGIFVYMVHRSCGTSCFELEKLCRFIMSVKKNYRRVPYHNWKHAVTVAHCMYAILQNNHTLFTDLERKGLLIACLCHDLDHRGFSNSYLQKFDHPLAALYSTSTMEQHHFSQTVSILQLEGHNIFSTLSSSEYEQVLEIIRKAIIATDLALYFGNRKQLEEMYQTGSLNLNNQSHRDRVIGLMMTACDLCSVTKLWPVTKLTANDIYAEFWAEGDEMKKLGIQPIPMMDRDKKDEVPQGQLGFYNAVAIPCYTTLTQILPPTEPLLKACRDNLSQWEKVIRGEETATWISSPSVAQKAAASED
Chain of PDE9 (O76083 whole entry): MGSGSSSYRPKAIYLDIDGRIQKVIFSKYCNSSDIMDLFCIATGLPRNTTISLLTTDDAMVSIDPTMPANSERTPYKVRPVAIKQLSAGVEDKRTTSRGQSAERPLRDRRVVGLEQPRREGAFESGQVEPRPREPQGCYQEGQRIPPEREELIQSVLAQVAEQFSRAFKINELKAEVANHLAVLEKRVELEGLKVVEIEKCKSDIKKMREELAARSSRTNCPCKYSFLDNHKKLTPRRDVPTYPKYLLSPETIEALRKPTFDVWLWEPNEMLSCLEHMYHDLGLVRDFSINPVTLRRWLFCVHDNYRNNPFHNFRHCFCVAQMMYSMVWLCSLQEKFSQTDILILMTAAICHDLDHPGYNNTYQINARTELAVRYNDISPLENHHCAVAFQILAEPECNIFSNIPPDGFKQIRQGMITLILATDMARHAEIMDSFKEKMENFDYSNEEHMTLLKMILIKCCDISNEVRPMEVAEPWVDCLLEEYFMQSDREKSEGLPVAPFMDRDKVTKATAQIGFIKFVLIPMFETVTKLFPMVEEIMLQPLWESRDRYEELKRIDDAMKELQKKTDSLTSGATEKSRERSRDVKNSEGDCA
Chain of PDE11 (Q9HCR9 whole entry): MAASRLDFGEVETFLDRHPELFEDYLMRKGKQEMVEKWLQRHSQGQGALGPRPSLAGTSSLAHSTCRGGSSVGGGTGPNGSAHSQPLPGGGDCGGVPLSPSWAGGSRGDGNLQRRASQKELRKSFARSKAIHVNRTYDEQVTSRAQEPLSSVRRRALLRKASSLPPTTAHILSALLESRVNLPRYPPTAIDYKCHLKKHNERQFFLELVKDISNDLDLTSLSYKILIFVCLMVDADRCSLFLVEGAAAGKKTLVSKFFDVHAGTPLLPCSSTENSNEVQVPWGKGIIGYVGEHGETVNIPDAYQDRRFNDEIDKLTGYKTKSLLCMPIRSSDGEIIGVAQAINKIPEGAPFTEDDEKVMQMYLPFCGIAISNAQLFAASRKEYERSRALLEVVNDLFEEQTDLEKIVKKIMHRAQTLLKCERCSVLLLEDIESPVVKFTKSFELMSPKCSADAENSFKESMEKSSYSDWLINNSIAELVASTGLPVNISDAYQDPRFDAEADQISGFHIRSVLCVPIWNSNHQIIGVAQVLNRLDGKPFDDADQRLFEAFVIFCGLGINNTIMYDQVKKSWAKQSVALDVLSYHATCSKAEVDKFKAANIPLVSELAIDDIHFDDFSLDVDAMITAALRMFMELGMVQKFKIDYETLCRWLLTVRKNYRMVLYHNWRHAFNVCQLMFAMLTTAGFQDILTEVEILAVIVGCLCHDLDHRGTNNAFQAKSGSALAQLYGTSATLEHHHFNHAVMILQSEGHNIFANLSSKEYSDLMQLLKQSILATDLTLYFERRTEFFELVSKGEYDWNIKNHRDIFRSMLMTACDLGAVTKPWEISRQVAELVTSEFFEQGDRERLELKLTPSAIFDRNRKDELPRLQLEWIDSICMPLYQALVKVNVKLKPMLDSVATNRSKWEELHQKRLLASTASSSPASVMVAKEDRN

The term pIC50 denotes −log10 of the IC50, conventionally taken in molar units. Regarding `COc1ccc(CNc2c(CO)cnc3c(N(C)C)cc(C#N)cc23)cc1Cl` [7b, 4-[(3-chloro-4-methoxybenzyl)amino]-8-(N,N-dimethylamino)-3-(hydroxymethyl) quinoline-6-carbonitrile], the “PDEX/PDE5 (PDE9)” value at PDE9 was >10^4. For the same compound, at PDE10, the “PDEX/PDE5 (PDE10)” value is listed as >10^4. For the same compound, at PDE4, the pIC50 is < 5.00 and the “PDEX/PDE5 (PDE4)” value is >10^4. Moreover, on PDE5, the “PDEX/PDE5 (PDE5)” value is on record as 1. Further, on PDE1, the pIC50 is < 5.00 and the “PDEX/PDE5 (PDE1)” value is reported as >10^4. Moreover, on PDE7, the pIC50 is < 5.00 and the “PDEX/PDE5 (PDE7)” value is >10^4. For the same compound, at PDE11, the “PDEX/PDE5 (PDE11)” value was >10^4. In addition, the “PDEX/PDE5 (PDE8)” value in the series with PDE8 was >10^4. For the same compound, at PDE2, the “PDEX/PDE5 (PDE2)” value was >10^4. On PDE3, the pIC50 was < 5.00 and the “PDEX/PDE5 (PDE3)” value is listed as >10^4.
For the compound `COc1ccc(CNc2c(CO)cnc3c(C4CC4)cc(C#N)cc23)cc1Cl` [7a, 4-[(3-chloro-4-methoxybenzyl)amino]-8-cyclopropyl-3-(hydroxymethyl) quinoline-6-carbonitrile], the “Blood brain barrier penetration” value in [1] is “readily crosses the blood brain barrier”. On PDE9, the “PDEX/PDE5 (PDE9)” value is reported as >10^4. Besides, on PDE10, the “PDEX/PDE5 (PDE10)” value is on record as >10^4. Moreover, on PDE4, the pIC50 was < 5.00 and the “PDEX/PDE5 (PDE4)” value is listed as >10^4. Moreover, the “Effect on LTP in WT slices” value in series [2] is “no effect”. The “PDEX/PDE5 (PDE5)” value at PDE5 was 1. Moreover, at PDE1, the pIC50 is < 5.00 and the “PDEX/PDE5 (PDE1)” value is listed as >10^4. Further, at PDE7, the pIC50 was < 5.00 and the “PDEX/PDE5 (PDE7)” value is recorded as >10^4. For the same compound, the “PDEX/PDE5 (PDE11)” value on PDE11 is given as >10^4. Besides, the “Errors in the 2-day RAWM test” value with APP/PS1 mice is reported as “less than 2 errors”. In the series on PDE8, the “PDEX/PDE5 (PDE8)” value was >10^4. The “PDEX/PDE5 (PDE2)” value at PDE2 is recorded as >10^4. For the same compound, at PDE3, the pIC50 was < 5.00 and the “PDEX/PDE5 (PDE3)” value was >10^4.
